# Measured values from paper PMC6645473 (ACS Omega, 2018).
# Entries after “also recorded” stand apart in the source; their conditions may differ. Where no end group is shown, it is not given here. [ ]: non-standard residue; d: D form. Nle = CCCC[C@H](N)C(=O)O; Nva = CCC[C@H](N)C(=O)O; Aib = CC(C)(N)C(=O)O
# Experiments:
# [1] = tested on: Aβ1–42 toxicity in PC-12 cells; assay: MTT cell viability assay, Aβ1–42 co-incubated with tetrapeptides; format: cell-based; settings: calculated from OD570 of MTT assay in PC-12 cells
# Method in brief: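 PC-12 cells were grown in F-12K with 5% FBS and 10% horse serum and used at 70% confluence. For the assay, medium was switched to F-12K with 10% FBS, and cells were seeded at 17 000/well overnight. Monomerized Aβ1–42 was added with test peptide (DMSO stock diluted in PBS; 1:1, 1:5, 1:10) for 6 h. MTT was then added for 4 h, followed by DMSO solubilization and OD570. Inhibition % = 100×(OD peptide+Aβ − OD Aβ)/(OD control − OD Aβ).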
# [2] = Electron microscopy of tetrapeptides incubated alone; format: physicochemical; settings: HRTEM and STEM, peptide alone in SPB pH 7.4, 37 °C, 72 h
# Method in brief: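 Test peptide stock (5 mM in DMSO) diluted to 250 μM in 10 mM SPB, pH 7.4, and incubated alone at 37 °C for 72 h. A droplet is fixed on carbon-coated copper grids with 0.5% glutaraldehyde, washed with ultrapure water and negatively stained with 2% uranyl acetate. Grids are imaged by HRTEM/STEM at 120 keV.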
# Aβ1–42 [3] = biological target: T1, Aβ1–42 (Homo sapiens, UniProt P05067); assay: Electron microscopy; settings: HRTEM and STEM, Aβ1–42/test peptide 1:5, 37 °C, 72 h
# T1 sequence (P05067 672-713): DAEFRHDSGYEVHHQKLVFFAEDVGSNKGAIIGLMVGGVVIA
# Method in brief: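 HFIP-treated Aβ1–42 (50 μM in 10 mM sodium phosphate buffer, pH 7.4) mixed in equal volumes with test or control tetrapeptide (250 μM, from DMSO stock) to give 1:5, then held 72 h at 37 °C. Peptides alone were imaged too. Samples were fixed on carbon-coated copper grids with 0.5% glutaraldehyde, washed in water, negatively stained with 2% uranyl acetate and imaged at 120 keV.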
# Aβ1–42 [4] = biological target: T1, Aβ1–42; assay: ThT fluorescence assay of Aβ1–42 aggregation; format: biochemical; settings: Aβ1–42 2 μM + peptide 20 μM (1:10), Aβ1–42 alone = 100%, n = 3
# Method in brief: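 Aβ1–42 (2 μM) was incubated with test peptide at 1:10 in wells containing ThT (2.5 μM, glycine-NaOH pH 8.5), at 37 °C with shaking at 200 rpm. Fluorescence (ex 445/em 485 nm) was read at intervals over 7 days. Blank was subtracted, and RFU was normalized to the Aβ1–42-alone rise over ThT alone (100%). Triplicates were averaged.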
# Aβ1–42 [5] = biological target: T1, Aβ1–42; assay: Circular dichroism secondary structure analysis of Aβ1–42; format: biochemical; settings: CD, Aβ1–42/peptide 1:5, 12 h, 37 °C
# Method in brief: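 Aβ1–42 (NaOH stock diluted to 20 μM in sodium phosphate buffer) mixed 1:5 with test peptide (TFE stock diluted to 100 μM), 12 h at 37 °C. Spectra taken at 0 and 12 h, 190–260 nm, 37 °C, 1 mm cell, 50 nm/min, 2 nm bandwidth, averaging 3 scans. Buffer blank and inhibitor-alone spectra subtracted, then deconvolution into secondary-structure percentages.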
# [6] = tested on: Aβ1–40 toxicity for PC-12 cells; assay: MTT cell viability assay with Aβ1–40; format: cell-based; settings: data not shown
Substance,inhibition (%) of Aβ1–42 (2 μM) ([1]; test peptide 2 μM) [%],inhibition (%) of Aβ1–42 (2 μM) ([1]; test peptide 10 μM) [%],inhibition (%) of Aβ1–42 (2 μM) ([1]; test peptide 20 μM) [%],further results
Ile-Val-Ile-Ala [compound 7],0,3.0,2.0,
Leu-Val-Ile-Ala [compound 5],0,0,0,
Pro-Pro-Ile-Ala [compound 25],14.0,39.0,90.0,
Pro-Val-Ile-Ala [compound 9],0,0,0,
VVI[dA] [compound 39],0,,4.0,
VVI[dF] [compound 43],0,0,4.0,self-aggregation of peptide incubated alone [2]: large clusters of amorphous aggregates; morphology of Aβ1–42 aggregates upon co-incubation (Aβ1–42 [3]): small truncated aggregates were found in bunches
VV[Aib]A [compound 34],1.0,0,11.0,
VV[Nle]A [compound 38],0,0,0,
VV[Nva]A [compound 37],0,0,1.0,
VV[dA]A [compound 27],0,0,11.0,
VV[dF]A [compound 35],4.0,10.0,9.0,
VV[dI]A [compound 26],0,0,0,
VV[dL]A [compound 28],0,2.0,10.0,
VV[dP]A [compound 32],27.0,26.0,21.0,
VV[dV]A [compound 30],0,0,0,
V[Aib]IA [compound 20],0,22.0,,"RFU, time-dependent ThT study (Aβ1–42 [4]; at 24 h): 6%; RFU, time-dependent ThT study (Aβ1–42 [4]; at 3 days): 4%; RFU, time-dependent ThT study (Aβ1–42 [4]; at 5 days): 10.9%; RFU, time-dependent ThT study (Aβ1–42 [4]; at 7 days): 11.4%; self-aggregation of peptide incubated alone [2]: did not exhibit any self-aggregation; morphology of Aβ1–42 aggregates upon co-incubation (Aβ1–42 [3]): no such aggregates were formed; random coil form of Aβ1–42 co-incubated with inhibitor (Aβ1–42 [5]; Aβ1–42 alone at 12 h 42.3%): 58.5%; β-sheet conformation of Aβ1–42 co-incubated with inhibitor (Aβ1–42 [5]; Aβ1–42 alone at 12 h 47.1%): 14.2%; inhibition of Aβ1–40 toxicity [6]: did not show inhibition; also recorded: lack of activity"
V[dA]IA [compound 13],0,0,0,
V[dF]IA [compound 21],0,5.0,0,
V[dI]IA [compound 16],20.0,20.0,27.0,
V[dL]IA [compound 14],5.0,0,1.0,
V[dP]IA [compound 18],7.0,20.0,64.0,

Substance,inhibition (%) of Aβ1–42 (2 μM) ([1]; test peptide 2 μM) [%],inhibition (%) of Aβ1–42 (2 μM) ([1]; test peptide 10 μM) [%],inhibition (%) of Aβ1–42 (2 μM) ([1]; test peptide 20 μM) [%],further results
V[dV]IA [compound 12],0,0,0,
Val-Ile-Ile-Ala [compound 17],0,0,0,
Val-Leu-Ile-Ala [compound 15],0,0,13.0,
Val-Pro-Ile-Ala [compound 19],16.0,17.0,24.0,
"Val-Val-Ile-Ala [compound 1, reference compound]",8.0,30.0,,
Val-Val-Ile-Ile [compound 42],24.0,27.0,29.0,
Val-Val-Ile-Leu [compound 41],0,0,0,
Val-Val-Ile-Phe [compound 44],0,0,0,
Val-Val-Ile-Val [compound 40],4.0,13.0,9.0,
Val-Val-Leu-Ala [compound 29],10.0,0,0,
Val-Val-Phe-Ala [compound 36],0,0,0,
Val-Val-Pro-Ala [compound 33],0,0,3.0,
Val-Val-Val-Ala [compound 31],0,0,3.0,
[Aib]VIA [compound 10],1.0,9.0,13.0,
[Aib][Aib]IA [compound 24],13.0,18.0,73.0,
[Nva]VIA [compound 11],0,0,0,
[dA]VIA [compound 3],0,0,0,
[dI]VIA [compound 6],0,0,0,
[dL]VIA [compound 4],0,0,2.0,
[dP]VIA [compound 8],5.0,9.0,4.0,
